From PubChem
RORa activator = RORA (human) activation; CHO-K1 Gal4-RORA LBD luciferase reporter, luminescence; percent increase over mock-subtracted basal signal; AID 560; hit rate 1.5% among 65,000; P35398; activation, % at 10 µM;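 active means activation above the mean of all tested compounds plus 3 SD, cut at about 49% in these data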;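 further: 0% = DMSO-treated RORA cells and 100% = added signal equal to DMSO minus mock-transfected cells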
HEK293 NFkB inh = inhibitors of the PMA/ionomycin-induced NF-kB reporter in HEK293 cells | HEK-293 NF-kB luciferase reporter, luminescence | inhibition, % at 3 µM | hit rate 0.21% among 62,000 | AID 465;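 active means inhibition above the mean of all tested compounds plus 3 SD, cut at about 40% in these data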;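 further: 0% = stimulated DMSO wells and 100% = 10 µM reference inhibitor 5653914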
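Timing: 1 h pretreatment, 16 h stimulation, 37 °C; system: HEK-293 cells with stable firefly luciferase reporter driven by four HIV NF-kB elements; doses: 3 µM once, 0.30% DMSO; measured by: luciferase luminescence; control set: DMSO and 10 µM reference inhibitor; repeats: single test; reagent: PMA plus ionomycin mix as NF-kB-activating stimulus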
SF1 activator = activates the human nuclear receptor SF-1. CHO-K1 Gal4-SF-1 LBD luciferase reporter; % increase over DMSO SF-1-specific signal. activation, % at 10 µM. AID 522. hit rate 1.9% among 65,000. Q13285;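 active means activation above the mean activation of all tested compounds plus 3 SD, cut at about 50% in these data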
Target sequence (Q13285 whole entry, looked up, the tested form may be a part): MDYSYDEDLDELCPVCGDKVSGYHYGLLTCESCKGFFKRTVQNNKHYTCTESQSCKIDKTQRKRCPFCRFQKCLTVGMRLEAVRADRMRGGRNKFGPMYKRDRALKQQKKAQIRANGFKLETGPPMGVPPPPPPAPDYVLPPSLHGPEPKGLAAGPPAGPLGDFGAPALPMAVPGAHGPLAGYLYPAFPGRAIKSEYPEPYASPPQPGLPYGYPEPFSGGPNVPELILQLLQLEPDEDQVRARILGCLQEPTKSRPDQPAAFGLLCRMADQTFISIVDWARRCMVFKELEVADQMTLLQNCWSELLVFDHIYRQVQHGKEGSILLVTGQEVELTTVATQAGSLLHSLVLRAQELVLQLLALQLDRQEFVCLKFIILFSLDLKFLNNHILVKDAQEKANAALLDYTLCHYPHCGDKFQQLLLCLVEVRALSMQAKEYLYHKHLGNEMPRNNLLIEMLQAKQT
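System: CHO-K1 cells with Gal4–hSF-1 LBD chimera plus Gal4-driven luciferase; quantity: 4,000 CHO-K1 cells per well; compound: one dose, 10 µM compound, 1% DMSO; times: 20 h compound treatment, 37 °C; measured by: SteadyLite luciferase luminescence; read-out: percent activation versus DMSO; benchmarks: DMSO and mock-transfected background; replicates: one test per compound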
MT1-MMP txn act = MT1-MMP promoter transcription activation. HT1080 MT1-MMP promoter luciferase reporter, luminescence, overnight; hits give high values. activation factor at 10 µM. hit rate 0.16% among 86,000;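 active means activation factor of at least 2 for MT1-MMP transcription at 10 µM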
Jurkat viability = reduces viability or proliferation of Jurkat cells; Jurkat E6.1 viability, ATP luminescence, 48 h; inhibition, % at 4 µM; hit rate 1.2% among 56,000;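 active means inhibition above the mean inhibition of all tested compounds plus 3 SD, cut at about 28% in these data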
* = called active by the depositor; / = not tested or not shown. Shown are actives, neighbours in structure and some others; about 2.9% of the full set was active somewhere.

SMILES	RORa activator	HEK293 NFkB inh	SF1 activator	MT1-MMP txn act	Jurkat viability
CCCCNC1=C(Br)C(=O)CC(C)(C)C1	-11	/	-10	1.2	/
Cc1ccc(C(=O)N2CCN(c3cccc(Cl)c3)CC2)cc1C	8	12	18	1.2	38*
CCOC(=O)c1sc2nc(NC(=O)c3cccs3)sc2c1C	60*	-4	48	1.3	-4
Cc1cc(C)cc(NS(=O)(=O)c2ccc3[nH]cc(C(=O)NCc4ccco4)c(=O)c3c2)c1	-11	18	0	1.1	48*
CCOC(=O)C(C(C)=O)C(c1ccc(OCCC(C)C)cc1)C(C(C)=O)C(=O)OCC (centres undefined)	/	/	/	1.2	/
CC(C)c1cc(C(=O)Nc2ccc3c(c2)OCO3)no1	20	-38	29	0.9	-5
CNc1sc(C(=O)c2cccs2)c(N)c1-c1nc2ccccc2s1	32	-43	79*	1.9	4
Cc1ccc(-n2ncc3c(NCc4ccccn4)ncnc32)c(C)c1	0	12	-16	1	1
CN(C)c1nc(N)nc(CSc2nc3cc(Cl)ccc3o2)n1	16	-3	17	1.4	0
CCOC(=O)c1nnn(-c2nonc2N)c1CSc1ccccn1	-2	-2	6	1.1	-8
O=C(O)[C@@H]1CCCC[C@@H]1C(=O)N1CCc2ccccc2C1CN1C(=O)c2ccccc2C1=O (some centres undefined)	22	59*	12	1	2
COc1ccc(CNC(=O)c2ccc3c(c2)N(C)C(=O)CS3=O)cc1 (centres undefined)	39	11	0	1.2	-2
COC(=O)[C@@]1(Cc2ccc(OC)cc2)[C@H]2c3cc(C(=O)N(C)C)n(CCN4CCNC4=O)c3C[C@H]2CN1C(=O)c1ccccc1	/	/	/	1.1	/
COC(=O)N1CC=CC1(C)C(=O)NCCN1CCOCC1 (centres undefined)	/	/	/	1	/
O=C(Nc1ccc(NC(=O)c2ccco2)nc1)c1cccnc1	22	-10	55*	1.2	1
Clc1ccccc1OCc1nc(-c2ccncc2)no1	54*	-28	92*	1.5	1
Nc1ccccc1NC1=CC(=O)CC(c2ccco2)C1 (centres undefined)	21	6	5	1.1	10
COc1nc(-c2ccccc2)ccc1-c1noc(-c2ccco2)n1	29	-23	55*	1.1	-8
COc1ccc(C(=O)Nc2ccc3c(c2)nc2n3CCSC2)cc1	26	2	57*	1.3	9
C=CCSc1nnc(-c2ccccc2NC(=O)CC)c(=O)[nH]1	11	10	-1	1.2	-4
O=c1[nH]c2ccccc2nc1-c1cccs1	9	12	54*	1.4	-3
N#Cc1nc(COc2ccccc2F)oc1N1CCCCCC1	34	11	14	2.2*	-2
Cc1cc(C(=O)CSc2nncs2)c(C)n1-c1ccc2c(c1)OCO2	36	-11	69*	1.5	17
CCOc1ccccc1-c1nc(-c2ccc(C)nc2OC)no1	36	-34	58*	1.2	/
Cc1occc1-c1nnc(SCC(=O)N2CCc3ccccc32)o1	14	12	-7	1	-9
SMILES	RORa activator	HEK293 NFkB inh	SF1 activator	MT1-MMP txn act	Jurkat viability
COC(=O)[C@H](Cc1ccccc1)NC(=O)NCCC1=CCCCC1	/	/	/	1.2	/
C/C(N)=C(/C#N)C(=O)CSc1nnnn1-c1ccc(C)cc1C	-32	9	-22	1.2	30*
Cn1c(SCc2c(F)cccc2Cl)nnc1-c1cccs1	102*	-9	58*	1.7	-2
CCOC(=O)N1CCN(C(=O)CSCC(=O)Nc2nc(-c3ccc4c(c3)OCO4)cs2)CC1	39	7	40	1.3	3
COc1ccccc1NC(=O)C1CC(=O)OC1c1ccccc1 (centres undefined)	6	7	-12	1.2	3
Cc1cc(NC(=O)CSc2nc3ccccc3c(=O)n2C2CCCC2)no1	-8	20	-29	/	71*
Cn1c(NC(=O)c2cccnc2)nc2ccccc21	52*	-20	52*	1.8	0
COC(=O)c1ccc(NC(=O)c2cc3sccc3n2C)cc1	/	/	/	1.2	/
O=C(OCc1nc2ccccc2s1)C1CCN(C2=NS(=O)(=O)c3ccccc32)CC1	26	-2	53*	1.6	-2
O=C(NS(=O)(=O)c1ccc2c(c1)OCCO2)c1ccccc1	-12	3	-15	1.1	/
COc1cc(C(Nc2ccccn2)c2ccc3ccc(C)nc3c2O)cc(OC)c1O (centres undefined)	0	25	9	1	71*
CCc1ccc(CNc2ccc(O)cc2)cc1	-29	0	0	1.2	38*
O=c1c2c3c(sc2nc2n1CCCS2)CCCC3	39	/	71*	1.7	/
Cc1ccc(-n2nnnc2SCCNS(=O)(=O)c2ccccc2)cc1C	-6	7	-14	1.2	3
O=C1c2ccccc2C(=O)N1CCc1nc2ccccc2c(=O)n1CCCn1ccnc1	14	-16	-1	1.2	-4
c1ccc(-c2noc(CN3CCN(c4ccccc4)CC3)n2)cc1	-9	-20	-1	1.1	0
CC1N(C)c2cc(NC(=O)c3ccco3)ccc2C1(C)C (centres undefined)	33	-40	71*	1.4	10
Cc1ccc2c3c([nH]c2c1C)-c1nonc1CC3	/	/	/	1.2	/
CC(=O)NC(c1ccco1)c1ccc2cccnc2c1O (centres undefined)	5	9	-5	0.5	74*
COC(=O)[C@@]1(Cc2ccc(OC)cc2)[C@H]2c3cc(C(=O)N4CCCC4)n(Cc4cc(F)cc5c4OCOC5)c3C[C@H]2CN1C(=O)c1ccccc1	/	/	/	1.2	/
Cc1cccc(-n2ncc3c(NCc4cccnc4)ncnc32)c1	73*	-6	56*	1.4	4
COc1ccc(C(=O)N(Cc2nc(-c3ccc(C)cc3)no2)C2CCCCC2)cc1OC	-10	25	-18	1.3	-2
COCCN(CCOC)S(=O)(=O)c1ccc(C(=O)Nc2nnc(C)o2)cc1	-20	28	0	1.1	9
C=CCNC(=O)C1CCN(c2nc(C)cc(-c3ccccc3)n2)CC1	33	-42	102*	1.7	-2
O=C(NCCN1CCOCC1)c1cc(-c2cccs2)on1	68*	-25	35	1.2	10
SMILES	RORa activator	HEK293 NFkB inh	SF1 activator	MT1-MMP txn act	Jurkat viability
COC(=O)[C@@]1(Cc2ccccc2)[C@H]2c3cc(C(=O)N4CCCC4)n(Cc4ccc(S(C)(=O)=O)cc4)c3C[C@H]2CN1C(=O)c1ccccc1	/	/	/	1.1	/
N#CCCn1nc(-c2ccccc2)cc1Nc1ccccc1NC(=O)c1cccs1	-2	6	17	1	/
CCCCCCn1ccc(=N)cc1	-12	1	12	1	41*
c1ccc(-c2nnc(-c3ccco3)o2)cc1	23	-12	51*	1.7	-1
CCOc1ccc(-c2cc(C(=O)N3CCN(C)CC3)c3ccccc3n2)cc1	36	-1	35	1.2	-1
COC(=O)c1[nH]c2c(c1C)C(=O)CC(c1cccs1)C2 (centres undefined)	-9	32	-14	0.5	97*
NCCCCCNC(=O)/C=N\O	5	-5	11	1.2	-7
